Compound activity deposited in PubChem by The Scripps Research Institute Molecular Screening Center.
UHRF1 MBD2 ctr: blocks human UHRF1 binding to methylated DNA; Q96T88; UHRF1 binding to methylated oligo, TR-FRET; inhibition, % at 4.4 µM; 370,000 compounds, 0.75% hits; AID 687016; in the data active = inhibition above about 21%;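 note: UHRF1 SRA domain binding a hemimethylated CpG hairpin DNA probe; 0% = median of test compound wells and 100% = reference inhibitor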
Target sequence (Q96T88 whole entry, looked up, the tested form may be a part): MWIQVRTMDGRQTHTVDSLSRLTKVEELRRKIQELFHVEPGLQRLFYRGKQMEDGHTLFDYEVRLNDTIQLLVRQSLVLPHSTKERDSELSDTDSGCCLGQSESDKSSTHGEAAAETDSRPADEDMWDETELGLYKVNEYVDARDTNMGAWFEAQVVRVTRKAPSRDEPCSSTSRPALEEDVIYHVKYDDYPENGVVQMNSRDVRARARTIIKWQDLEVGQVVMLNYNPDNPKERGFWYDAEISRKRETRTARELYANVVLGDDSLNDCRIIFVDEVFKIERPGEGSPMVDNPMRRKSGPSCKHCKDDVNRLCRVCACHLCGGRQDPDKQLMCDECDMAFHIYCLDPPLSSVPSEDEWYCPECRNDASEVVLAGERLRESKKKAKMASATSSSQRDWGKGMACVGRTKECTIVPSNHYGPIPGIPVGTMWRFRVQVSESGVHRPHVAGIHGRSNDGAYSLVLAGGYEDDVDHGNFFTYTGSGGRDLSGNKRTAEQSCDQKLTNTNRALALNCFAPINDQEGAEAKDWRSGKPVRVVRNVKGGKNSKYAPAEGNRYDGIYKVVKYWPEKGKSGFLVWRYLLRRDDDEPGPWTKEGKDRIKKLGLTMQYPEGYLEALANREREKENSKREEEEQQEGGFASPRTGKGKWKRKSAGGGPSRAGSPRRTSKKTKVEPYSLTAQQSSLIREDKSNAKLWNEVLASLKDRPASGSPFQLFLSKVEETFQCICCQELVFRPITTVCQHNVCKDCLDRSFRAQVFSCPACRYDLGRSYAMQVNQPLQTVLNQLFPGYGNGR
MBD2 inh: blocks human MBD2 binding to methylated DNA; TR-FRET, MBD2 binding to methylated oligonucleotide; inhibition, % at 4.4 µM; 370,000 compounds, 0.31% hits; AID 686964; in the data active = inhibition above about 13%
LEDGF integ inh: blocks HIV-1 LEDGF/p75-dependent DNA integration | 370,000 compounds, 0.64% hits | TR-FRET IN-LEDGF/p75 DNA integration, Eu/Cy5 | AID 743269 | inhibition, % at 3.7 µM;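 active = inhibition above the screen-wide mean plus 3 SD, cut at about 13% in these data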;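 note: signal is the Cy5 over europium emission ratio at 671 and 618 nm; 0% = plate median of compound wells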
TDP2 inh: TDP2 (human) inhibition, absorbance primary screen. AID 720702. O95551. inhibition, % at 12.8 µM. 370,000 compounds, 0.34% hits. recombinant TDP2, T5PNP hydrolysis, p-nitrophenol absorbance 415 nm;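 active = inhibition above the mean of all tested compounds plus 3 SD, set per campaign, cut at about 25% in these data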;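 note: 0% = DMSO with enzyme and 100% = buffer with substrate but no TDP2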
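Assay system: recombinant human TDP2 / Reagent: T5PNP substrate at 5 mM, a TopII-DNA adduct mimic / Measured by: epi absorbance from released p-nitrophenol / Evaluation: % inhibition relative to enzyme-containing and enzyme-free wells / Control set: enzyme-free and DMSO wells / Replicates: each compound tested once, singlicate / Schedule: enzyme reaction with compound for 2 h at 37 °C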
UHRF1 ctr MBD2: UHRF1 methyl-oligo binding inhibition as MBD2 counter-screen; shares compounds with MBD2 inh; UHRF1 binding to methylated oligonucleotide, TR-FRET; inhibition, % at 4.4 µM; 1,000 compounds, 25% hits; AID 720530; in the data active = inhibition above about 21%;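 note: UHRF1 SRA domain binding a labeled hemimethylated CpG hairpin DNA; 0% = vehicle only and 100% = reference inhibitor with vehicle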
MBD2 confirm: MBD2-DBD methyl-DNA binding inhibition, TR-FRET confirmation | shares compounds with MBD2 inh | TR-FRET MBD2-DBD binding to methylated oligonucleotide | inhibition, % at 4.4 µM | 1,000 compounds, 26% hits | AID 720531
TDP2 confirm: human TDP2 inhibition, confirmation; AID 743263; inhibition, % at 12.8 µM; recombinant human TDP2, absorbance read-out; shares compounds with TDP2 inh; 1,100 compounds, 22% hits; in the data active = inhibition above about 25%;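 note: 0% = vehicle with enzyme and 100% = no enzyme buffer only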
IN multimer act: HIV-1 integrase multimerization activation, counter-screen; shares compounds with LEDGF integ inh; TR-FRET HIV-1 integrase multimerization, biochemical; activation, % at 7.7 µM; 2,000 compounds, 17% hits; AID 1053131; in the data active = activation above about 8.9%
TR-FRET interf: TR-FRET optical interference, LEDGF/p75 integration counter-screen; shares compounds with LEDGF integ inh; TR-FRET optical interference counterscreen, HIV-1 IN multimerization; inhibition, % at 7.7 µM; 2,000 tested, under 10 active;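 active = inhibition above the mean over all tested compounds plus 3 SD, which no compound reached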;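 note: 0% = integrase with antibodies and DMSO and 100% = antibodies without integrase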
LEDGF integ conf: LEDGF/p75-dependent HIV-1 integration inhibition, confirmation; shares compounds with LEDGF integ inh; AID 1053136; TR-FRET LEDGF/p75-dependent HIV-1 integration, biochemical; 2,000 compounds, 36% hits; inhibition, % at 3.7 µM
Starred values were filed as active, the others as inactive; / = no result shown. Only some compounds are listed: those with a hit (about 1.6% of all), similar ones and a draw of the others. Cut-off read from the data, not from the text of the source, unless noted: active = inhibition above about 14%; inactive = the rest.

SMILES	UHRF1 MBD2 ctr	MBD2 inh	LEDGF integ inh	TDP2 inh	UHRF1 ctr MBD2	MBD2 confirm	others
O=C1NC(=O)N(Cc2ccco2)C(=O)/C1=C/C=C/c1ccco1	100*	74*	92*	1	55*	30*	IN multimer act=7;TR-FRET interf=-24;LEDGF integ conf=56*
CN1C(=O)/C(=C/C=C/c2ccco2)C(=O)NC1=S	72*	23*	60*	11	62*	22*
CCOC(=O)[C@]12Cc3cc(C)ccc3[C@H]1N(C1CCCCC1)C(=O)c1ccccc12	-2	1	1	-6	/	/
CCN(CC)CCCN=C(C)c1c(O)n(C2CCCCC2)c(=O)[nH]c1=O	3	-4	4	6	/	/
CC(C)S(=O)(=O)N1Cc2ccc(Br)cc2-n2nncc2C1	2	-2	-6	-4	/	/
Nc1c2c(nc3sc4c(c13)CCCC4)CCCCC2	0	0	1	-4	/	/
O=C1NCN(c2ccccc2)C12CCN(C(c1ccnc3ccccc13)c1nnnn1C1CCCCC1)CC2 (stereo unspecified)	-3	-6	3	9	/	/
Cn1cccc1/C=C1\C(=O)NC(=O)N(Cc2ccco2)C1=O	63*	20*	65*	12	30*	14*
COc1ccc(-c2n(-c3ccccn3)c3ccccc3[n+]2-c2ccccn2)cc1	31*	46*	1	-8	74*	88*
Cc1cc(/C=C2\C(=O)NC(=O)N(Cc3ccccc3)C2=O)c(C)n1-c1ccc(Cl)c(C(=O)O)c1	92*	37*	43*	10	72*	29*	IN multimer act=5;TR-FRET interf=-25;LEDGF integ conf=44*
CN1C(=O)NC(=O)/C(=C\C=C\c2ccccc2[N+](=O)[O-])C1=O	-3	-5	4	5	/	/
Cc1ccccc1NC1(C#N)CCCCC1	-1	1	-1	3	/	/
CN(C)C1C(=O)C(C(N)=O)=C(O)C2(O)C(=O)C3=C(O)c4c(O)cccc4C(C)(O)C3C(O)C12 (stereo unspecified)	71*	31*	53*	11	9	13	IN multimer act=21*;TR-FRET interf=-73;LEDGF integ conf=23*
COC(=O)CC1(CC(=O)OC)C(=O)N(c2ccccc2)C(=O)N(c2ccccc2)C1=O	0	55*	1	11	2	1
O=C1CC=C2C3CC4N(CCC45c4ccccc4N1C25)CC3=CCO (stereo unspecified)	-3	4	0	13	/	/
Nc1c(C(=O)NCC2CCCO2)c2nc3ccccc3nc2n1Cc1ccco1 (stereo unspecified)	-1	17*	0	-6	3	-2
O=c1[nH]c(=O)n(Cc2ccc(F)cc2)c(O)c1C=NCCCN1CCOCC1	-1	-1	6	-4	/	/
CN(C)Cc1c[nH]c2cc([N+](=O)[O-])ccc12	-3	19*	0	-2	-1	-1
Cc1ccc2c(C)c3ccc4ccccc4c3c[n+]2c1	27*	72*	1	-6	43*	83*
CN(C)Cc1c[nH]c2ccc([N+](=O)[O-])cc12	-2	1	0	4	/	/
CNc1ccc2nc3ccccc3[n+](C)c2c1	-15	15*	9	46*	19	20*	TDP2 confirm=32*
COc1cc2c(ccc3c4cc(OC)c(OC)cc4c[n+](C)c23)cc1O	24*	88*	1	-1	56*	100*
CCC1=Nc2cc(C(=O)N3CCC4(CC3)OCCO4)ccc2Sc2ccc(C)cc21	3	21*	3	-8	6	1
